An excerpt weighted towards active compounds, which were near 3.8% of everything screened.
hERG protect: compounds protecting human hERG from proarrhythmic drug block | AID 1511 | activation (rescue from dofetilide block), less the hit threshold, % at 10 µM | Q12809 | 310,000 compounds, 0.51% hits | CHO-hERG, FluxOR thallium flux, dofetilide IC70 present;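 active = activation above the mean of controls blocked by dofetilide plus 5 SD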;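 also: thallium influx through hERG after potassium depolarization seen as dye fluorescence rise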
KCNK9 block: human KCNK9 channel inhibition; HEK293 KCNK9, FluxOR thallium flux fluorescence; active compounds read low; B-score at 10 µM; 310,000 compounds, 1.2% hits;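 active = ratio B-score over 3 SD below the library mean, with starting fluorescence within 5 SD of its mean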;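 also: negative B-score means less thallium flux so channel inhibition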
Kir21 block: inhibitors of mouse Kir2.1 inward-rectifier potassium channel; HEK293-Kir2.1, FluxOR thallium flux fluorescence; active compounds read low; 310,000 compounds, 0.85% hits; B-score at 10 µM;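 active = fluorescence ratio B-score at or below minus 3 SD of library scores, with starting-brightness B-score within 2 SD, cut at about -4.2 in these data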;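 also: channel flux triggered by added potassium and thallium sulfate stimulus; B-score of peak minus minimum fluorescence over baseline after thallium stimulus; more negative B-score means stronger Kir2.1 block with less thallium influx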
KCNQ1 act: human KCNQ1 channel potentiation or activation | B-score at 10 µM | 310,000 compounds, 0.35% hits | P51787 | CHO-K1 KCNQ1, thallium flux FluxOR fluorescence; active compounds read high;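 active = fluorescence ratio B-score, a plate-corrected score, at least three library SD, with initial intensity B-score within 5 SD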
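Material: CHO-K1 cells stably expressing KCNQ1. Medium: assay buffer for compound exposure, DMSO matched across wells. Reagent: K+/Tl+ depolarizing stimulus. Compound dosing: single-concentration screen. Times: 37 °C overnight plating, 90-min dark dye load, 20-min compound pretreatment. Technique: FluxOR Tl+ flux fluorescence.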
KCNQ1 inh: blocks the human KCNQ1 potassium channel; P51787; CHO-K1 KCNQ1, FluxOR thallium flux fluorescence; active compounds read high; B-score at 10 µM; 310,000 compounds, 1.3% hits; AID 2642;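 active = compounds whose thallium flux B-score, printed positive for inhibition, exceeds three library SD while starting fluorescence stays within three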;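 also: channel opened by potassium depolarization with thallium stimulus after 20 min compound exposure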
KCNK3 inh: human KCNK3 channel inhibition, primary screen; 340,000 compounds, 0.84% hits; CHO-KCNK3 thallium flux, FluxOR fluorescence; active compounds read low; B-score at 10 µM;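 active = B-score under library mean minus 4 SD, starting fluorescence ratio at most library mean plus 5 SD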;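 also: more negative B-score means stronger inhibition of thallium flux through KCNK3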
Target sequence (O14649 whole entry, looked up): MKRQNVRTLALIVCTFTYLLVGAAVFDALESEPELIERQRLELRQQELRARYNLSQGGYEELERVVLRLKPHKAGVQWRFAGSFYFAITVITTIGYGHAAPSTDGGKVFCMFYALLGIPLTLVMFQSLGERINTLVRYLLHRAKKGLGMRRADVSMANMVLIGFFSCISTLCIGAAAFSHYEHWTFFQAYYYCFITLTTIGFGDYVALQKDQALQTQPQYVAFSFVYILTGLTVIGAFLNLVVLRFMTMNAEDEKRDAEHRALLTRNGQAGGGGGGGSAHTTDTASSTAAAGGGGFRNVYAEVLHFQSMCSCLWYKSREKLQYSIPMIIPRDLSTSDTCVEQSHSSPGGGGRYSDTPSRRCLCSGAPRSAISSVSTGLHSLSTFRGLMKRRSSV
* = called active by the depositor; i = inactive; . = not tested or not shown.

SMILES	hERG protect	KCNK9 block	Kir21 block	KCNQ1 act	KCNQ1 inh	KCNK3 inh
CC(NS(=O)(=O)c1ccccc1)C(c1cccs1)N1CCN(c2ccccc2)CC1 (centres undefined)	-5	i	0.09	i	i	i
Cc1nc2c(C(=O)NCCC(C)C)c[nH]n2c(=O)c1Cc1ccccc1F	-10	i	2.6	i	6*	i
CCCCN1C(=O)C(C(=O)OCc2ccccc2)CC2=C1CCCC2=O (centres undefined)	.	.	.	.	.	i
Cc1nnc(NC(=O)CC23CC4CC(CC(C4)C2)C3)s1	-2	i	-0.23	i	i	i
COc1ccc(-c2cn3nc(SCC(=O)NC4CCCCC4)ccc3n2)cc1	5.3*	i	-2.4	i	i	i
COc1ccc(Cn2ccnc2SCC(=O)Nc2ccccc2OC)cc1	-9	i	-4.5*	i	i	i
O=C(NC(=S)N1CCc2ccccc21)c1ccccc1	24*	i	3.5	i	i	i
Cc1ccc(Nc2nc(-c3ccccc3)cs2)nc1	-5	i	0.9	i	i	i
CC(C)CCC(CCNCc1ccccn1)c1ccc2c(c1)OCO2 (centres undefined)	-16	i	-7.2*	i	i	i
CC(C)CS(=O)(=O)C1=NSC2=NC(=O)/C(=C\c3ccc(OC(=O)c4ccco4)cc3)C(=N)N21	-8	i	-4.4*	i	i	i
CCCc1ccc(OCc2ccc(C(=O)NN)o2)c(OC)c1	-6	i	0.51	i	i	i
CC(C)C(=O)NC(Nc1ccccc1F)C(Cl)(Cl)Cl (centres undefined)	-2	i	-4.5*	i	i	i
CCOC(=O)CSC1=C(C#N)C(c2ccc(Cl)cc2)CC(=O)N1 (centres undefined)	-8	i	-8.8*	i	i	i
O=C(Cc1ccc(Br)cc1)Nc1ccc(S(=O)(=O)NCC2CCCO2)cc1 (centres undefined)	-7	i	0.22	i	i	i
Cc1nnc(SCC(=O)Nc2cccc(S(=O)(=O)N(C)c3ccccc3)c2)s1	-14	i	-2	i	6*	i
O=C(NC(=S)Nc1ccccc1)c1csnn1	63*	i	1.9	116*	i	i
COc1ccccc1NC(=O)CN1CCN(CC(=O)Nc2ccccc2F)CC1	.	.	.	.	.	i
CC(NC(=S)NC(=O)c1cccs1)c1ccccc1 (centres undefined)	.	.	.	.	.	i
CC(=O)c1cccc(CN(C)CC2CCCN(CCc3ccccc3C)C2)c1 (centres undefined)	-1	i	-6.5*	i	i	i
O=C(O)CN1C(=O)/C(=C\c2cn(CC(=O)N3CCOCC3)c3ccccc23)SC1=S	-15	i	-7.7	i	6*	i
OCC[C@@H]1C[C@H](O)[C@@H](O)[C@]2(Cc3ccccc3CO2)O1	-8	i	-0.35	i	i	i
Cc1cc(C)c(S(=O)(=O)NCc2ccc3c(c2)OCO3)c(C)c1	-6	i	-1.1	i	i	i
Cc1nc(C)c(C(=O)OCC(=O)Nc2cccc(C)c2C)s1	.	.	.	.	.	i
CN(C)CCN(Cc1ccccc1)S(=O)(=O)c1ccc2c(c1)n(C)c(=O)c(=O)n2C	-4	-7*	-2.6	i	i	i
COC(=O)c1ccc(C(NC(=O)OCc2ccccc2)/C(C)=C/[C@@H](C)C(=O)NCc2ccc(-c3ccccc3)cc2)cc1 (some centres undefined)	-14	i	1.9	i	i	i
SMILES	hERG protect	KCNK9 block	Kir21 block	KCNQ1 act	KCNQ1 inh	KCNK3 inh
CC(C)(c1ccccc1)c1ccc(OCCCN2CCNCC2)cc1	-9	i	-5.8*	i	i	i
CCCN1C=CC(=CC=C(C#N)C#N)C=C1	-14	i	-5.8	i	8*	i
CC(=O)C1=C(C)NC(SCC(=O)c2ccc(Cl)cc2)=C(C#N)C1c1ccco1 (centres undefined)	-5	-15*	-1.1	i	i	i
Cc1c(CCOC(=O)CC23CC4CC(CC(C4)C2)C3)sc[n+]1CC(=O)c1ccccc1	-20	i	-2.6	i	6*	i
COc1ccc(CCNC(=O)c2cc3ccccn3n2)c(OC)c1OC	-13	i	-0.39	i	i	i
COc1ccc(C(CNC(=O)Cc2ccccc2F)N2CCCCC2)cc1 (centres undefined)	6.3*	i	-1.8	i	i	i
CC1(c2ccccc2)NC(=O)N(CC(=O)Nc2ccc3c(c2)OCO3)C1=O (centres undefined)	-10	i	0.21	i	i	i
Cc1ccc2cc(C)c3nnc(SCC(=O)c4cccs4)n3c2c1C	-8	i	-5.1*	i	i	i
O=C1CSC(c2ccccc2[N+](=O)[O-])N1c1ccccc1 (centres undefined)	-8	i	-4.5*	i	i	i
CCNC(=O)COc1ccc(/C=C2\COc3ccccc3C2=O)cc1OC	-16	i	-0.4	i	i	i
COc1ccc(-c2ccc(SCC(=O)NC3CCCCC3)nn2)cc1	-3	i	-0.89	i	i	i
CCc1ccc(C(C)NC(=O)C2CCCC2)cc1 (centres undefined)	4.9*	i	0.99	i	i	i
COc1cc(/C=C2/NC(=O)N(CC(=O)Nc3ccc(C)cc3)C2=O)ccc1Oc1ccc([N+](=O)[O-])cn1	-13	i	1	i	i	i
CCOC(=O)c1sc(N(Cc2ccccc2)C(=O)CCl)nc1C	-14	i	-0.53	i	i	i
Cc1ccc(C)c(SCc2noc(C(=O)NC(C)C)c2C(=O)O)c1	0	i	-0.77	9*	i	i
CCCCCCOC(=O)C[N+](C)(C)CCOC1CC2CCC1(C)C2(C)C (centres undefined)	-29	i	-7.7*	i	9*	i
N#Cc1c(N2CCN(C(=O)c3ccco3)CC2)nc(-c2ccccc2)c2c1CCCC2	-29	i	-0.92	i	i	i
CCOC(=O)Cc1csc(NC(=O)COc2ccccc2OCC)n1	-1	i	0.93	i	i	i
O=C1[C@@H]2CSCN2C(=O)CN1Cc1c(F)cccc1Cl	-8	i	-2.1	i	i	i
O=C(N/N=C/c1cc(Cl)cc(Cl)c1O)c1ccncc1	-12	i	-6	i	7*	i
CC1Cc2ccccc2N1Cc1nc2cc(C(F)(F)F)ccc2c(=O)[nH]1 (centres undefined)	-10	i	0.5	i	i	i
Cc1ccc2c(c1)C(O)(CC(=O)/C=C/C=C/c1ccccc1)C(=O)N2 (centres undefined)	-2	i	0.79	i	i	i
Cc1cc(Cl)ccc1OC(C)C(=O)Nc1ccc(S(=O)(=O)N2CCOCC2)cc1 (centres undefined)	-5	i	-2.1	i	i	i
Cc1ccc(S(=O)(=O)N2CCCCC2)cc1NC(=O)c1cc2ccccc2o1	.	.	.	.	.	-9*
CCCN(CC(=O)Nc1cc(C)on1)CC(=O)Nc1ccccc1C	.	.	.	.	.	i
COc1ccccc1C(=O)ON=C1c2ccccc2-c2ccccc21	-19	-8.1*	1.8	i	i	i
